The source made the active and inactive calls. The calls are words filed in the database; no cut-off is given here.

This passage reports IC50 and inhibition results from ChEMBL document CHEMBL3414491, “Synthesis and antitumor activities evaluation of m-(4-morpholinoquinazolin-2-yl)benzamides in vitro and in vivo” (Eur J Med Chem, 2015).

Test [1] in a line: Antiproliferative activity against human HCT116 cells after 72 hrs by MTT assay. Format: functional, cell-based. The note with it: HCT-116, 72 h. The essentials: (§1)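 MTT: cells seeded at 1500–4000 per well, grown 24 h, then given serial dilutions (1% DMSO final) for 72 h at 37 °C. MTT was added for 4 h, formazan dissolved in DMSO and absorbance read at 490 nm. Three separate experiments in triplicate; IC50 is the concentration giving 50% cell death versus control.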

A further test relates to MCF7. The test can be described thus: Antiproliferative activity against human MCF7 cells after 72 hrs by MTT assay. Format: functional, cell-based. The note with it: MCF7, 72 h. The essentials:
as §1

Test [2] in a line: Inhibition of PI3K-mediated PI3K/Akt/mTOR pathway in human HCT116 cells assessed as reduction in Akt Ser473 phosphorylation at 10 uM incubated for 1 hr by Western blot method. Format: cell-based. The note with it: HCT-116. An outline of the steps: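 HCT-116 cells were seeded at 5 × 10⁵ per well and grown 16 h at 37 °C, then exposed to 10 µM for 1 h; vehicle control was 0.5% DMSO. Lysates were normalised by BCA, run on 10% SDS-PAGE, transferred to nitrocellulose and probed for AKT and p-Ser473 AKT, with β-actin as loading control. Detection was by chemiluminescence; bands were quantified densitometrically.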

Test [3] in a line: Antiproliferative activity against human U87MG cells after 72 hrs by MTT assay. In kind it is functional, cell-based, U-87MG ATCC. The note with it: U-87 MG. The essentials:
as §1

A further test relates to A549. Put plainly: Antiproliferative activity against human A549 cells after 72 hrs by MTT assay. In kind it is functional, cell-based. The note with it: A549, 72 h. The essentials:
as §1

The target in test [4] is PI3-kinase p110-alpha/p85-alpha (Homo sapiens, UniProt P42336). The test can be described thus: Inhibition of p110alpha/p85alpha (unknown origin) using L-alpha-phosphatidylinositol incubated for 40 mins by ADP depletion detection based luciferase assay. Format: protein-complex assay.
Chain of PI3-kinase p110-alpha/p85-alpha (P27986 whole entry): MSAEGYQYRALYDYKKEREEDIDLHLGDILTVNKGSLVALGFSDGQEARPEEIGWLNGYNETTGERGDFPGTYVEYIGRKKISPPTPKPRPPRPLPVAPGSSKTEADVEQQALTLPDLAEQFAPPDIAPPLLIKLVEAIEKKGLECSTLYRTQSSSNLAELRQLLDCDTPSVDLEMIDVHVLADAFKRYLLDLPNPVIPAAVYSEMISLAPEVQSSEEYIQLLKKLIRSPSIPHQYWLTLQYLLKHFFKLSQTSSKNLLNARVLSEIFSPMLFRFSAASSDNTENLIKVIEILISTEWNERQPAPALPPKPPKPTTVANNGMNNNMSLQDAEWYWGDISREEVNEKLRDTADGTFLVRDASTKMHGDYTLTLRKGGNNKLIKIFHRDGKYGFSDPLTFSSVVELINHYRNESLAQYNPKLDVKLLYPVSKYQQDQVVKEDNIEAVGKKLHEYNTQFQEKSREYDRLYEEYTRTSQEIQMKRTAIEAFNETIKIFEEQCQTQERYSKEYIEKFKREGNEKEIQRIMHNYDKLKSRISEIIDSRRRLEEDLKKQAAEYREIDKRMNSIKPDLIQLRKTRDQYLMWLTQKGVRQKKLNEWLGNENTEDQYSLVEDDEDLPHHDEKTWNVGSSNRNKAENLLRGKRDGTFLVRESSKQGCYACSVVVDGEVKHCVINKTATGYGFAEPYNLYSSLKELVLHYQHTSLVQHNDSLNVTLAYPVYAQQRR
Chain of PI3-kinase p110-alpha/p85-alpha (P42336 whole entry): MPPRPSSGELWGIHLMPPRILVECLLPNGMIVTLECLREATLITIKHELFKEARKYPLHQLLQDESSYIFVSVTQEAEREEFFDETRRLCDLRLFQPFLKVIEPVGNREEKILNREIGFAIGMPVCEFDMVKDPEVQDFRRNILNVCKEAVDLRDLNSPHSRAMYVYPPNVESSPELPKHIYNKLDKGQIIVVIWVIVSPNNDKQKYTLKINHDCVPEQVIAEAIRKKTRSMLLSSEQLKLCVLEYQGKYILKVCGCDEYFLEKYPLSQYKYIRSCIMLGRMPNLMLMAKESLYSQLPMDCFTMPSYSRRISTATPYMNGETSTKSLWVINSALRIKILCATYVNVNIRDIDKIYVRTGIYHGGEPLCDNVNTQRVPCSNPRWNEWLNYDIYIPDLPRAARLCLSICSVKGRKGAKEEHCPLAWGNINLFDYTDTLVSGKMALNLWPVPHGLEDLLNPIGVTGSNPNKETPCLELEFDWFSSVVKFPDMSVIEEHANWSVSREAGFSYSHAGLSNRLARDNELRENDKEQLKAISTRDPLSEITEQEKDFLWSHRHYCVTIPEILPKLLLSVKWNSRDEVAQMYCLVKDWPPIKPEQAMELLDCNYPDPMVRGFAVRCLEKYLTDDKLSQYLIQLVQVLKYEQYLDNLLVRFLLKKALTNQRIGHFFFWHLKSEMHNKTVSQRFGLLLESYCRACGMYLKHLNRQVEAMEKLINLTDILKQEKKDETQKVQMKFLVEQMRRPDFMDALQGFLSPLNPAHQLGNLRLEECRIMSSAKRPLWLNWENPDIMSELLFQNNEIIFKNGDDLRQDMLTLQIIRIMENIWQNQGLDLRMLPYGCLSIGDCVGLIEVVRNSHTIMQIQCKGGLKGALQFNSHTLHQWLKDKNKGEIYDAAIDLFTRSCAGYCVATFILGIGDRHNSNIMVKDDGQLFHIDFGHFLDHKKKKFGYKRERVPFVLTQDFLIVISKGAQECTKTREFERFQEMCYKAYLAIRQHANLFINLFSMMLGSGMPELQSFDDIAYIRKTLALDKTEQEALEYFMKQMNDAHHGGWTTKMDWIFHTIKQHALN
Another test has as its target PI3K p110 beta/p85 alpha (Homo sapiens, UniProt P42338). The test can be described thus: Inhibition of p110beta/p85alpha (unknown origin) using L-alpha-phosphatidylinositol incubated for 40 mins by ADP depletion detection based luciferase assay. Format: protein-complex assay.
The target of test [5] is PI3-kinase subunit gamma/Phosphoinositide 3-kinase regulatory subunit 5 (Homo sapiens, UniProt P48736). Put plainly: Inhibition of p110gamma/PIK3R5 (unknown origin) using L-alpha-phosphatidylinositol incubated for 40 mins by ADP depletion detection based luciferase assay. Format: protein-complex assay.
Chain of PI3-kinase subunit gamma/Phosphoinositide 3-kinase regulatory subunit 5 (P48736 whole entry): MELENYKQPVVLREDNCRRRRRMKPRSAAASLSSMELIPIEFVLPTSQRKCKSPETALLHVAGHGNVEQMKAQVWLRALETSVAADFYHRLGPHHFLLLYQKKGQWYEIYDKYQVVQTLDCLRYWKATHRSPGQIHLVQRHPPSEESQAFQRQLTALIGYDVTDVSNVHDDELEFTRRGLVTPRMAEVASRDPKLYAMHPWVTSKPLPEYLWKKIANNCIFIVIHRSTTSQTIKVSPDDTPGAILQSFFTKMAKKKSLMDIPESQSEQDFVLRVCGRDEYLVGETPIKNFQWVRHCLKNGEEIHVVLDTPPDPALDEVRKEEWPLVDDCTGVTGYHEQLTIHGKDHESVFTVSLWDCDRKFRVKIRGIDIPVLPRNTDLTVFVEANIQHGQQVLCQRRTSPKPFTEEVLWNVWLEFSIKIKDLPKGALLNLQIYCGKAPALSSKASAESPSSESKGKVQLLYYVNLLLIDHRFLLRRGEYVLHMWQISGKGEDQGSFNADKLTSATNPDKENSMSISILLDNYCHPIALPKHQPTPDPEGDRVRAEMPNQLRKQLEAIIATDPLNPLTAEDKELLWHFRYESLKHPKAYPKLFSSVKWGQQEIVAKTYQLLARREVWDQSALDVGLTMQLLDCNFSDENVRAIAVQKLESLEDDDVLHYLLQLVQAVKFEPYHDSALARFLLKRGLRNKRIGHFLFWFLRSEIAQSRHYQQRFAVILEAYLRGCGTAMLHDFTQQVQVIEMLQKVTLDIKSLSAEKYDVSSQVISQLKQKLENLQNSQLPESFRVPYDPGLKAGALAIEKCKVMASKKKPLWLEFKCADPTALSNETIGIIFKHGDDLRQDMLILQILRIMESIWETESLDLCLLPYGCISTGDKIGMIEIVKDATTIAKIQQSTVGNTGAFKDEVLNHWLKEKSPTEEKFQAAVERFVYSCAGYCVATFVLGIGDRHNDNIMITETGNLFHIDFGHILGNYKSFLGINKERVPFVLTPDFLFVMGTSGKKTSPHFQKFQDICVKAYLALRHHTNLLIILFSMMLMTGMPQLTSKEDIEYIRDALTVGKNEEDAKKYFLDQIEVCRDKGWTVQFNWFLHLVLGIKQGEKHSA
Chain of PI3-kinase subunit gamma/Phosphoinositide 3-kinase regulatory subunit 5 (Q8WYR1 whole entry, further chain): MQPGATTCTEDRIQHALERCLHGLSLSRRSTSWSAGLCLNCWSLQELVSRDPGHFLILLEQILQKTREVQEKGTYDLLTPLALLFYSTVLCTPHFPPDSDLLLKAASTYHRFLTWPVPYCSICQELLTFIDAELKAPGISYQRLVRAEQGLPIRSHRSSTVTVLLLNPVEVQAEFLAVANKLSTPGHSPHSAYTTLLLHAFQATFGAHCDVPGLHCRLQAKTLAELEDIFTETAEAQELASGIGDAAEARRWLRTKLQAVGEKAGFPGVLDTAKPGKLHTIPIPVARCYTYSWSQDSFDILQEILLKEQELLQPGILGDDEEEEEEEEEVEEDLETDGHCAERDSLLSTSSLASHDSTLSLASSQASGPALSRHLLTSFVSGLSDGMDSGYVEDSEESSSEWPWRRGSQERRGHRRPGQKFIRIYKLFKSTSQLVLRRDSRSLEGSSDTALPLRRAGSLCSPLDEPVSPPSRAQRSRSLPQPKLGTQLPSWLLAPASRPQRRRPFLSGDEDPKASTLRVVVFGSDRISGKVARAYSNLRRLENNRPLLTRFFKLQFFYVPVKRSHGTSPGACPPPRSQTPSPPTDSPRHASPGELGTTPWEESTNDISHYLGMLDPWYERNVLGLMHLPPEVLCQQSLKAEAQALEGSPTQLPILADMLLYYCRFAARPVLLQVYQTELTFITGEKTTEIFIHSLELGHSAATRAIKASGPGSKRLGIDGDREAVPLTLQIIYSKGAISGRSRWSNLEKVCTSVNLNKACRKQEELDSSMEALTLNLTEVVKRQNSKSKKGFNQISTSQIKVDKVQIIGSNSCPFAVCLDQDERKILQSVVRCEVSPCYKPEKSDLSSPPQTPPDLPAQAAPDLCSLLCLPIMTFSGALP
Test [6] concerns the target PI3-kinase p110-delta/p85-alpha (Homo sapiens, UniProt O00329). Put plainly: Inhibition of p110delta/p85alpha (unknown origin) using L-alpha-phosphatidylinositol incubated for 40 mins by ADP depletion detection based luciferase assay. In kind it is protein-complex assay.

Chain of PI3-kinase p110-delta/p85-alpha (P27986 whole entry): as the sequence (P27986 whole entry) above
Chain of PI3-kinase p110-delta/p85-alpha (O00329 whole entry): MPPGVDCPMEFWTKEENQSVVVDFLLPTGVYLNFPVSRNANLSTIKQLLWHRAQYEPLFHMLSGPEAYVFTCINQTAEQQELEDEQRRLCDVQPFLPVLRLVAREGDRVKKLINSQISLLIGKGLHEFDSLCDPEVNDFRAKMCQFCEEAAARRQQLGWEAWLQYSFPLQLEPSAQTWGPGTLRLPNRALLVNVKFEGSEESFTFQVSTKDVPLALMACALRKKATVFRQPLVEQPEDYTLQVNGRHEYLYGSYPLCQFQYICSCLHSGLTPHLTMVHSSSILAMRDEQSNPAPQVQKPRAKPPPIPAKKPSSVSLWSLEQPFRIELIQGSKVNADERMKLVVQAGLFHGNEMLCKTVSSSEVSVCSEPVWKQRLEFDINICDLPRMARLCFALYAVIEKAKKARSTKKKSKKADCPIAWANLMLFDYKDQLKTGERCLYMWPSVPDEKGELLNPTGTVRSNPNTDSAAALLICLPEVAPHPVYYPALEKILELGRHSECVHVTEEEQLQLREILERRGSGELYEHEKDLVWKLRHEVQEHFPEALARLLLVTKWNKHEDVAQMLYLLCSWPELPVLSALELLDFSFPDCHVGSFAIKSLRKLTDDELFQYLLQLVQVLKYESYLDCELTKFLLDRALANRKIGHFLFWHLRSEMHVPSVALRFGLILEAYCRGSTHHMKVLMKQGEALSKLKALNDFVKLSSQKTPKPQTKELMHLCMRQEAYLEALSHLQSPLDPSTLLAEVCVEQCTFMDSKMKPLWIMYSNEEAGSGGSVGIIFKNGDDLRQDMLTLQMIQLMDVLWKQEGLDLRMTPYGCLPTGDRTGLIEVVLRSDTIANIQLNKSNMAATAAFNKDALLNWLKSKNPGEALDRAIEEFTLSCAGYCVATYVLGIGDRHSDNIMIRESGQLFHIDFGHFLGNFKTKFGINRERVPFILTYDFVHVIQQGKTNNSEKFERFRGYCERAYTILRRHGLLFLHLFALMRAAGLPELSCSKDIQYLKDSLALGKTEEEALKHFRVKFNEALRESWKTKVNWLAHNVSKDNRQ

Consider `COCCOc1cc2c(N3CCOCC3)nc(-c3cc(OC)cc(C(N)=O)c3)nc2cc1OC`, for which the IC50 in [1] is 0.89 µM; with MCF7, 5.19 µM.
The corresponding values for `COC(=O)c1cccc(-c2nc(N3CCOCC3)c3cc(OC)c(OC)cc3n2)c1` are 1.07 µM and 3.44 µM.
The corresponding values for `COc1cc(C(N)=O)cc(-c2nc(N3CCOCC3)c3cc(OC)c(OCCN4CCCCC4)cc3n2)c1` are 1.28 µM and 6.38 µM.
The corresponding values for `CNC(=O)COc1cc2nc(-c3cc(OC)cc(C(N)=O)c3)nc(N3CCOCC3)c2cc1OC` are 21.7 µM and 14.9 µM.
Turning to `CS(=O)(=O)N1CCN(Cc2cc3nc(-c4cccc5[nH]ncc45)nc(N4CCOCC4)c3s2)CC1` [PICTILISIB], the inhibition result in test [2] is “Active”. For the same molecule, the IC50 amounted to 0.37 µM in [1], 1.09 µM in the test with MCF7, 1.24 µM in test [3] and 2.28 µM in the test with A549.
Regarding `COc1cc(C(N)=O)cc(-c2nc(N3CCOCC3)c3cc(OC)c(OCC(=O)N4CCOCC4)cc3n2)c1`, the IC50 in test [1] turned out to be 6.48 µM; with MCF7, 24.4 µM.
The corresponding values for `COc1cc2nc(-c3ccc(C(N)=O)cc3)nc(N3CCOCC3)c2cc1OC` are 1.25 µM and 4.6 µM.
Consider `COc1cc2nc(-c3cccc(C(=O)N(C)C)c3)nc(N3CCOCC3)c2cc1OC`, for which the IC50 worked out at 4.73 µM in test [1] and 5.01 µM in the test with MCF7.
The corresponding values for `COc1cc2nc(-c3ccc(Cl)c(C(N)=O)c3)nc(N3CCOCC3)c2cc1OC` are 2.97 µM and 4.24 µM.
For `COc1cc(C(N)=O)cc(-c2nc(N3CCOCC3)c3cc(OC)c(OCCN4CCCC4)cc3n2)c1`, the IC50 in test [1] was found to be 0.81 µM; with MCF7, 1.01 µM; in [3] it was 2.45 µM; with A549, 9.37 µM.
Turning to `COc1cc2nc(-c3cc(C(N)=O)cc(C(F)(F)F)c3)nc(N3CCOCC3)c2cc1OC`, the IC50 was determined as 0.71 µM in [1], 2.03 µM with MCF7, 1.19 µM in test [3] and 4.75 µM in the test with A549.
With `COc1cc(C(N)=O)cc(-c2nc(N3CCOCC3)c3cc(OC)c(OCC(=O)N4CCN(C)CC4)cc3n2)c1`, the half-inhibitory concentration (IC50) in test [1] amounted to 9.44 µM; in the test on MCF7, 18.7 µM.
In the same order, the values of `COc1cc2nc(-c3ccc(O)c(C(N)=O)c3)nc(N3CCOCC3)c2cc1OC` are 2.77 µM and 7.42 µM.
The corresponding values for `COc1cc2nc(-c3ccc(OCc4ccccc4)c(C(N)=O)c3)nc(N3CCOCC3)c2cc1OC` are 5.03 µM and 7.9 µM.
For `COCCOc1cc2nc(-c3cc(OC)cc(C(N)=O)c3)nc(N3CCOCC3)c2cc1OC`, the values for the IC50 (in test [1]; in the test on MCF7) were 2.7 µM and above 20 µM, respectively.
In the case of `COc1cc2nc(-c3cc(O)cc(C(N)=O)c3)nc(N3CCOCC3)c2cc1OC`, the IC50 in test [4] is 0.053 µM; against PI3K p110 beta/p85 alpha, 0.454 µM; in [5], 0.394 µM; in test [6] it was 0.26 µM; in test [1], 0.88 µM; in the test with MCF7 it was 2.64 µM. Moreover, the half-maximal inhibitory concentration (IC50) in [3] amounted to 1.84 µM; in the test with A549, 17.2 µM.
With `COc1cc(C(N)=O)cc(-c2nc(N3CCOCC3)c3cc(OC)c(OCCN4CCOCC4)cc3n2)c1`, the IC50 in test [1] was found to be 4.72 µM; in the test on MCF7, 5.66 µM.
The corresponding values for `COc1cc(C(N)=O)cc(-c2nc(N3CCOCC3)c3cc(OC)c(OCC4CCOCC4)cc3n2)c1` are 3.14 µM and 8.52 µM.
In the same order, the values of `COCCOc1cc2nc(-c3cc(OC)cc(C(N)=O)c3)nc(N3CCOCC3)c2cc1OCCOC` are 9.04 µM and 7.52 µM.
The corresponding values for `COc1cc2nc(-c3cc(OCc4ccccc4)cc(C(N)=O)c3)nc(N3CCOCC3)c2cc1OC` are 3.83 µM and 6.93 µM.
As for `COc1cc2nc(-c3ccc(OC)c(C(N)=O)c3)nc(N3CCOCC3)c2cc1OC`, the IC50 in test [1] came to 0.47 µM; in the test with MCF7, 1.22 µM; in test [3] it was 1.9 µM; in the test on A549, 9.63 µM.
For the molecule `COc1cc(C(N)=O)cc(-c2nc(N3CCOCC3)c3cc(OC)c(OC)cc3n2)c1`, the IC50 in test [1] is 0.45 µM; with MCF7 it was 1.75 µM; in test [3], 1.01 µM; with A549, 9.22 µM.
With `COc1cc(C(N)=O)cc(-c2nc(N3CCOCC3)c3cc(OC)c(OCc4ccccc4)cc3n2)c1`, the 50% inhibitory concentration (IC50) in [1] is 6.45 µM; in the test with MCF7, 10.3 µM.
On to `COc1cc2nc(-c3cccc(C(=O)O)c3)nc(N3CCOCC3)c2cc1OC`, for which the IC50 is 12.5 µM in test [1] and above 20 µM in the test with MCF7.
As to `CNC(=O)c1cccc(-c2nc(N3CCOCC3)c3cc(OC)c(OC)cc3n2)c1`, the results for the IC50 (in [1]; in the test on MCF7) were 2.52 µM and 6.2 µM, respectively.
For the molecule `COc1cc2nc(-c3cccc(C(N)=O)c3)nc(N3CCOCC3)c2cc1OC`, the IC50 in test [1] was 0.9 µM; in the test with MCF7 it was 2.14 µM; in [3] it was 1.57 µM; in the test on A549, 26.1 µM.
As to `COc1cc2nc(-c3cccc(NC(C)=O)c3)nc(N3CCOCC3)c2cc1OC`, the IC50 in test [1] was 1.42 µM; in the test with MCF7 it was 3.49 µM.
Consider `COc1cc2nc(-c3ccc(NC(C)=O)cc3)nc(N3CCOCC3)c2cc1OC`, for which the IC50 in [1] was found to be 1.09 µM; in the test with MCF7, 3.61 µM.
Take `COc1cc2nc(-c3cnc(N)nc3)nc(N3CCOCC3)c2cc1OC`: the IC50 in [1] was found to be 0.42 µM; with MCF7, 1.38 µM; in test [3], 5 µM; with A549, 3.21 µM.
